Assay results as given in ChEMBL document CHEMBL3351398, “Discovery of a Potent and Selective DGAT1 Inhibitor with a Piperidinyl-oxy-cyclohexanecarboxylic Acid Moiety” (ACS Med Chem Lett, 2014).

Key:
[1] = target: T1, Diacylglycerol O-acyltransferase 1 (Mus musculus, UniProt Q9Z2A7); assay: Inhibition of mouse DGAT1
T1 sequence (Q9Z2A7 whole entry): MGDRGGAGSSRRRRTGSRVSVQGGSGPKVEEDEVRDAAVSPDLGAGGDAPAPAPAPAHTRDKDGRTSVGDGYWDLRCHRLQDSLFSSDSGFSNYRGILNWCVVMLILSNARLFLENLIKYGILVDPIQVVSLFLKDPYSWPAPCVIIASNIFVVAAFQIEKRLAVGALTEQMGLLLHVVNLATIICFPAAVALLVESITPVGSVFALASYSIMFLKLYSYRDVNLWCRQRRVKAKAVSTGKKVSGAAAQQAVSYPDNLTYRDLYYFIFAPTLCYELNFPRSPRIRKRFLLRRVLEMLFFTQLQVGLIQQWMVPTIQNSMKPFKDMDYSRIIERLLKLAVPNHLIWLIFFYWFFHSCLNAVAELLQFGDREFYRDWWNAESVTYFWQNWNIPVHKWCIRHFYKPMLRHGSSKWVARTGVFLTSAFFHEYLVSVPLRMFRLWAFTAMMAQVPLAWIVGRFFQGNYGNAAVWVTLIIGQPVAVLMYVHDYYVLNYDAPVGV

[2] = target: Adenosine receptor A2a (Homo sapiens, UniProt P29274); assay: Binding affinity to human A2A receptor
Chain of Adenosine receptor A2a (P29274 whole entry): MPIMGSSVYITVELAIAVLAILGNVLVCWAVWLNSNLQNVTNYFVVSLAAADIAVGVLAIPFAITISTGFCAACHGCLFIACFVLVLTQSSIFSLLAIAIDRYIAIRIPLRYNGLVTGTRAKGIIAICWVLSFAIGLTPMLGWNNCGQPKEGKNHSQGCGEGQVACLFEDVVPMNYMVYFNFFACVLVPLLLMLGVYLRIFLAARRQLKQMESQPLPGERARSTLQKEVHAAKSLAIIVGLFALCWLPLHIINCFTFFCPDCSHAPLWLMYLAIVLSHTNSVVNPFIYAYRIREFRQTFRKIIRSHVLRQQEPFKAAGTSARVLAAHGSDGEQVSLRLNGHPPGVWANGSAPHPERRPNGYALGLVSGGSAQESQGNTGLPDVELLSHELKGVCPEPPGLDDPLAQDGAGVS
Method in brief: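 Recombinant human A2A receptor was tested in an in-house radioligand competition binding assay. The value is reported as Ki.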

[3] = Unbound fraction in human plasma; assay type: ADME, cell-free
[4] = tested on: Rattus norvegicus; assay: Inhibition of plasma triglyceride accumulation in Sprague-Dawley rat at 3 mg/kg, po dosed 2 hrs before lipid challenge and measured at 18 hrs by lipid tolerance test; assay type: functional
Method in brief: (§1)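 Rat lipid tolerance test at oral doses of 1 and 3 mpk. Reduction of lipid excursion was normalized to a reference DGAT1 inhibitor given at 10 mpk, set as 100%. Plasma drug levels were the parent and its cis isomer combined, measured 4 h after oral dosing.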

[5] = Plasma concentration in Sprague-Dawley rat at 3 mg/kg, po dosed 2 hrs before lipid challenge and measured at 4 hrs by lipid tolerance test; assay type: ADME, organism-based; set-up: dose 3 mg/kg, route oral; method in brief: as §1
[6] = tested on: Salmonella typhimurium; assay: Induction of mutagenicity in Salmonella typhimurium TA100 assessed as increase in number of revertants in absence of metabolic activation; assay type: toxicity, organism-based; conditions: salmonella enterica subsp. enterica serovar typhimurium
Method in brief: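 Microbial reverse-mutation (Ames) test in strains TA1535, TA98 and TA100, with and without metabolic activation. The concentration range was 30 to 5000 μg/plate. A positive call required a 2-fold or greater increase in revertants relative to the solvent control.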

[7] = Oral bioavailability in Sprague-Dawley rat at 2 mg/kg; assay type: ADME, organism-based; conditions: in vivo
[8] = Volume of distribution at steady state in Sprague-Dawley rat at 1 mg/kg, iv or 2 mg/kg, po; assay type: ADME, organism-based; conditions: in vivo, read-out: Vdss
Method in brief: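 Sprague–Dawley rats were dosed as a solution in EtOH/PEG400/water (10:50:40), 1 mg/kg iv and 2 mg/kg po. Pharmacokinetic parameters were derived from these dosings.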

[9] = Half life in Sprague-Dawley rat at 1 mg/kg, iv or 2 mg/kg, po; assay type: ADME, organism-based; conditions: in vivo
[10] = AUC in Sprague-Dawley rat at 2 mg/kg, po; assay type: ADME, organism-based; set-up: dose 2 mg/kg, route oral; conditions: plasma
[11] = Half life in Beagle dog at 1 mg/kg, iv or 4 mg/kg, po; assay type: ADME, organism-based, Canis lupus familiaris; conditions: in vivo
Method in brief: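 Single-dose pharmacokinetics. Beagle dogs were dosed at 1 mg/kg iv as a solution in 30% captisol (pH 8) and at 4 mg/kg po in 0.5 methylcellulose.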

[12] = Drug level in plasma of C57BL/6 mouse at 10 mg/kg, po after 3 hrs; assay type: ADME, organism-based; set-up: dose 10 mg/kg, route oral
Method in brief: (§2)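 Tissue distribution in C57BL/6 mice. A single oral dose of 10 mg/kg was given as a solution in EtOH/PEG400/water (10:50:40). Parent and its cis isomer were both measured, in μM, in plasma, liver, small intestine, adipose fat and skin at 3 h and 24 h.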

[13] = Drug level in liver of C57BL/6 mouse at 10 mg/kg, po after 3 hrs; assay type: ADME, organism-based; set-up: dose 10 mg/kg, route oral; conditions: read-out: Drug uptake; method in brief: as §2
[14] = Drug level in adipose fat of C57BL/6 mouse at 10 mg/kg, po after 3 hrs; assay type: ADME, organism-based, Adipose tissue; set-up: dose 10 mg/kg, route oral; conditions: read-out: Drug uptake; method in brief: as §2
[15] = Drug level in skin of C57BL/6 mouse at 10 mg/kg, po after 3 hrs; assay type: ADME, organism-based, Zone of skin; set-up: dose 10 mg/kg, route oral; conditions: read-out: Drug uptake; method in brief: as §2
[16] = Drug level in plasma of C57BL/6 mouse at 10 mg/kg, po after 24 hrs; assay type: ADME, organism-based; set-up: dose 10 mg/kg, route oral; method in brief: as §2
[17] = Drug level in liver of C57BL/6 mouse at 10 mg/kg, po after 24 hrs; assay type: ADME, organism-based; set-up: dose 10 mg/kg, route oral; conditions: read-out: Drug uptake; method in brief: as §2
[18] = Drug level in small intestine of C57BL/6 mouse at 10 mg/kg, po after 24 hrs; assay type: ADME, organism-based; set-up: dose 10 mg/kg, route oral; conditions: read-out: Drug uptake; method in brief: as §2
[19] = tested on: Plasma; assay: Drug level in plasma of C57BL/6 mouse assessed as cis-4-((1-(5-(5-(trifluoromethyl)-1H-benzo[d]imidazol-2-yl)pyridin-2-yl)piperidin-4-yl)oxy)cyclohexanecarboxylic acid level at 10 mg/kg, po after 24 hrs; assay type: ADME, organism-based; set-up: dose 10 mg/kg, route oral; conditions: in vivo; method in brief: as §2
[20] = tested on: Intestine; assay: Drug level in small intestine of C57BL/6 mouse assessed as cis-4-((1-(5-(5-(trifluoromethyl)-1H-benzo[d]imidazol-2-yl)pyridin-2-yl)piperidin-4-yl)oxy)cyclohexanecarboxylic acid level at 10 mg/kg, po after 24 hrs; assay type: ADME, organism-based; set-up: dose 10 mg/kg, route oral; conditions: in vivo, read-out: Drug uptake; method in brief: as §2
[21] = tested on: Zone of skin; assay: Drug level in skin of C57BL/6 mouse assessed as cis-4-((1-(5-(5-(trifluoromethyl)-1H-benzo[d]imidazol-2-yl)pyridin-2-yl)piperidin-4-yl)oxy)cyclohexanecarboxylic acid level at 10 mg/kg, po after 24 hrs; assay type: ADME, organism-based; set-up: dose 10 mg/kg, route oral; conditions: in vivo, read-out: Drug uptake; method in brief: as §2
[22] = tested on: Liver; assay: Drug level in liver of C57BL/6 mouse assessed as cis-4-((1-(5-(5-(trifluoromethyl)-1H-benzo[d]imidazol-2-yl)pyridin-2-yl)piperidin-4-yl)oxy)cyclohexanecarboxylic acid level at 10 mg/kg, po after 3 hrs; assay type: ADME, organism-based; set-up: dose 10 mg/kg, route oral; conditions: in vivo, read-out: Drug uptake; method in brief: as §2
[23] = Drug level in adipose fat of C57BL/6 mouse assessed as cis-4-((1-(5-(5-(trifluoromethyl)-1H-benzo[d]imidazol-2-yl)pyridin-2-yl)piperidin-4-yl)oxy)cyclohexanecarboxylic acid level at 10 mg/kg, po after 3 hrs; assay type: ADME, organism-based, Adipose tissue; set-up: dose 10 mg/kg, route oral; conditions: in vivo, read-out: Drug uptake; method in brief: as §2

SMILES: O=C(O)[C@H]1CC[C@H](OC2CCN(c3ccc(-c4nc5cc(C(F)(F)F)ccc5[nH]4)cn3)CC2)CC1
- IC50 [1]: 23 nM
- Ki [2]: 4600 nM
- fraction unbound [3]: 0.09
- inhibition in vivo at 3 mg/kg [4]: 80%
- concentration at 4 h [5]: 58 nM
- Activity [6]: Non-toxic
- bioavailability [7]: 8%
- Vd [8]: 0.19 L/kg
- half-life [9]: 0.91 h
- AUC [10]: 1 µM·h
- half-life [11]: 1.16 h
- concentration at 3 h [12]: 324 nM
- concentration at 3 h [13]: 21600 nM
- concentration at 3 h [14]: 237 nM
- concentration at 3 h [15]: 404 nM
- concentration at 24 h [16]: < 10 nM
- concentration at 24 h [17]: 4020 nM
- concentration at 24 h [18]: 711 nM
- concentration [19]: < 10 nM
- concentration [20]: 76 nM
- concentration [21]: 18 nM
- concentration [22]: 6910 nM
- concentration [23]: 21 nM
